Here are results for 9 compounds from ChEMBL document CHEMBL1157301, “N-Methyl-4-hydroxy-2-pyridinone analogues from Fusarium oxysporum” (J Nat Prod, 2006).

Values after ≈ are worked out from the molar mass of the structure shown. Active and inactive are the calls of the source. The rule behind the calls is not given here.

Common to all, as to assay type: functional, organism-based
Assay [1] relates to Candida albicans. The assay can be described thus: Antifungal activity against Candida albicans ATCC 90028 at 37 degC after 18 to 24 hrs.
Another assay concerns Cryptococcus neoformans. The experiment in a line: Antifungal activity against Cryptococcus neoformans ATCC 90113 at 30 degC after 68 to 72 hrs.
The subject of assay [2] is Mycobacterium intracellulare. The assay can be described thus: Antimycobacterial activity against Mycobacterium intracellular ATCC 23068 at 37 degC after 68 to 72 hrs. In outline: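 Modified Franzblau microdilution. Samples in DMSO, serially diluted in 20% DMSO/saline, tested in duplicate. Inoculum in Middlebrook 7H9 broth with OADC and 5% Alamar Blue, pH 7.3. Incubated at 37 °C, 10% CO2, 68–72 h. Fluorescence read at 544ex/590em before and after incubation. IC50 from percent growth versus concentration; MIC is the lowest concentration with no detectable growth. Ciprofloxacin control.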

A further assay has as its system Aspergillus fumigatus. The assay can be described thus: Antifungal activity against Aspergillus fumigatus ATCC 90906 at 30 degC after 68 to 72 hrs.
Another assay deals with Fusarium verticillioides. The experiment in a line: Antifungal activity against Fusarium verticillioides up to 1 mg/mL by disk assay. In outline: (§1)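 Disk diffusion assay run as described by Alam et al., with captan as positive control; compounds tested up to 1mg/mL.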
A further assay deals with Aspergillus flavus. The assay can be described thus: Antifungal activity against Aspergillus flavus up to 1 mg/mL by disk assay. The method, boiled down: as §1
In assay [3] the test system is Candida albicans. The experiment in a line: Antifungal activity against Candida albicans ATCC 90028 up to 50 ug/mL after 18 to 24 hrs at 37 degC.

In the case of `CCC(C)CC(C)/C=C(\C)[C@@H]1O[C@H](c2c(O)c([C@@]3(O)CCC(OC)(OC)C[C@@H]3O)cn(C)c2=O)CC[C@H]1C` (stereo not given in full), the result (in the assay with Candida albicans [1]; with Cryptococcus neoformans; in assay [2]; in the assay on Aspergillus fumigatus; with Fusarium verticillioides; with Aspergillus flavus) was inactive.

Take `CCC(C)CC(C)/C=C(\C)[C@@H]1O[C@H](c2c(O)c(-c3ccc(O)cc3)cn(C)c2=O)CC[C@H]1C` (stereo not given in full): the result (with Candida albicans [1]; in the assay on Cryptococcus neoformans; in assay [2]; in the assay with Aspergillus fumigatus; in the assay on Fusarium verticillioides; with Aspergillus flavus) was inactive.

As to `CC[C@H](C)[C@H]1C(=O)O[C@H](C(C)C)C(=O)N(C)[C@@H](C(C)C)C(=O)O[C@H](C(C)C)C(=O)N(C)[C@@H](C(C)C)C(=O)O[C@H](C(C)C)C(=O)N1C` [ENNIATIN B1], the half-maximal inhibitory concentration (IC50) with Candida albicans [1] is 2 µg/mL (≈ 3.06 µM); with Cryptococcus neoformans, 9 µg/mL (≈ 13.8 µM); in assay [2], 15 µg/mL (≈ 22.9 µM). In addition, the minimum inhibitory concentration (MIC) in the assay with Candida albicans [1] worked out at 6.25 µg/mL (≈ 9.56 µM); against Cryptococcus neoformans it was 25 µg/mL (≈ 38.2 µM).

As for `C[C@@H]1[C@H](O)[C@@H](C)/C=C/C=C/C=C/C=C/C=C/C=C/C=C/[C@H](O[C@@H]2O[C@H](C)[C@@H](O)[C@H](N)[C@@H]2O)C[C@@H]2O[C@](O)(C[C@@H](O)C[C@@H](O)[C@H](O)CC[C@@H](O)C[C@@H](O)CC(=O)O[C@H]1C)C[C@H](O)[C@H]2C(=O)O` [AMPHOTERICIN B], half-maximal inhibition in the assay on Aspergillus fumigatus (IC50) was put at 0.91 µg/mL (≈ 0.985 µM).

Take `COC[C@H]1OC(=O)c2coc3c2[C@@]1(C)C1=C(C3=O)[C@@H]2CCC(=O)[C@@]2(C)C[C@H]1OC(C)=O` [WORTMANNIN]: in the assay on Candida albicans [1], the concentration for half-maximal inhibition (IC50) worked out at 0.25 µg/mL (≈ 0.584 µM) and 0.78 µg/mL (≈ 1.82 µM) was the least that counted as inhibitory (MIC).

Consider `O=C(O)c1cn(C2CC2)c2cc(N3CCNCC3)c(F)cc2c1=O` [CIPROFLOXACIN], for which the lowest concentration to inhibit growth in assay [2] (MIC) was 0.63 µg/mL (≈ 1.9 µM).

Regarding `CCC(C)CC(C)/C=C(\C)C1OC(c2c(O)c([C@]3(O)CCC(=O)C[C@@H]3O)cn(C)c2=O)CC[C@@H]1C` (stereo not given in full), the IC50 in the assay on Cryptococcus neoformans is 35 µg/mL (≈ 71.5 µM); in the assay on Aspergillus fumigatus it was 2 µg/mL (≈ 4.08 µM). In addition, the result in the assay on Candida albicans [3], in the assay on Fusarium verticillioides and in the assay on Aspergillus flavus was inactive.

In the case of `CCC(C)CC(C)/C=C(\C)[C@@H]1O[C@H](c2c(O)c(-c3ccc(O)cc3)c[nH]c2=O)CC[C@H]1C` (stereo not given in full), the outcome (in the assay on Candida albicans [1]; in the assay with Cryptococcus neoformans; in assay [2]; in the assay on Aspergillus fumigatus; in the assay with Fusarium verticillioides; in the assay with Aspergillus flavus) was inactive.

The compound `CCC(C)CC(C)/C=C(\C)[C@@H]1O[C@H](c2c(O)c([C@@]3(O)CCC(=O)C[C@H]3O)cn(C)c2=O)CC[C@H]1C` (stereo not given in full) showed a half-maximal inhibitory concentration (IC50) with Aspergillus fumigatus of 35 µg/mL (≈ 71.5 µM). Moreover, the outcome in the assay on Fusarium verticillioides and in the assay with Aspergillus flavus was inactive.
